Experiment [1] concerns the target Tubulin beta-6 chain (Arabidopsis thaliana) (UniProt P29514). Briefly: Effect on GFP-tagged tubulin beta6 polymerization in Arabidopsis thaliana (L.) Heynh assessed as shorten leading end at 25 uM after 10 mins by confocal microscopic analysis (reference value: 15.43 +/- 5.37 um/min).
The species entered for experiment [2] is Bos taurus. Briefly: Inhibition of rhodamine-labeled bovine brain tubulin polymerization assessed as shorter microtubules at 20 uM after 20 mins by fluorescence microscopic analysis relative to control. In a few lines: (§1)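 Purified bovine brain tubulin mixed with rhodamine-tubulin and GTP was polymerized in MRB80 (80 mM PIPES/KOH pH 6.8, 1 mM MgCl2, 1 mM EGTA) plus 6% glycerol, with 20 μM compound or 0.01% DMSO. Incubation was 20 min at 37 °C, stopped with 0.5% glutaraldehyde. MT number and total length were measured by wide-field fluorescence microscopy. Data are average ± SE, compared by Scheffe's test.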

Experiment [3] relates to REF52. Briefly: Induction of microtubule depolymerization in rat REF52 cells at 27.5 uM after 5 to 30 mins by fluorescence assay relative to control. The class given is cell-based.
Experiment [4] relates to HeLa. Briefly: Induction of microtubule depolymerization in human HeLa cells at 27.5 uM after 30 mins by fluorescence assay. The class given is cell-based. In a few lines: (§2)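 HeLa or Ref52 cells were grown in DMEM with 10% fetal calf serum at 37 °C/5% CO2. Compound was dissolved in DMSO and diluted in serum-free DMEM. Cells were permeabilized and fixed in paraformaldehyde/Triton X-100. MTs were immunostained with DM1A plus an Alexa 488 secondary, and actin was stained with Alexa 555-phalloidin. Cells were examined by confocal microscopy.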

The target in experiment [5] is Tubulin beta-6 chain (Arabidopsis thaliana) (UniProt P29514). Briefly: Effect on GFP-tagged tubulin beta6 polymerization in Arabidopsis thaliana (L.) Heynh at 25 uM after 10 mins by confocal microscopic analysis.
Tubulin beta-6 chain (Arabidopsis thaliana), sequence (P29514 whole entry): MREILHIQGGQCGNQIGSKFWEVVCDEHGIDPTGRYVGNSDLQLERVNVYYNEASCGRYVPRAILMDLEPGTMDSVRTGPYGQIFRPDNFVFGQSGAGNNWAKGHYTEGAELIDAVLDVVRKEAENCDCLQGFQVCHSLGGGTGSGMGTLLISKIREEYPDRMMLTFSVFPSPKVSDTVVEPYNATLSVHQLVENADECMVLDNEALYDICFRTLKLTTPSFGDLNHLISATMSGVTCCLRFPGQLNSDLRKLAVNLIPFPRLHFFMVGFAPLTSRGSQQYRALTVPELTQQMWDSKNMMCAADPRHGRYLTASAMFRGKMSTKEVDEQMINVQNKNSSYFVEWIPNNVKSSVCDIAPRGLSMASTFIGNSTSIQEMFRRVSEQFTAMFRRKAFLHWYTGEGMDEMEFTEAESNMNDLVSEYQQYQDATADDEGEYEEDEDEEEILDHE
Experiment [6] shares this target. Briefly: Effect on GFP-tagged tubulin beta6 polymerization in Arabidopsis thaliana (L.) Heynh assessed as shorten lagging end at 25 uM after 10 mins by confocal microscopic analysis (reference value: 3.57 +/- 2.33 um/min).
For experiment [7], the system named is REF52. Briefly: Induction of microtubule depolymerization in rat REF52 cells after 30 mins by fluorescence assay. The class given is cell-based.
Experiment [8] relates to REF52. Briefly: Effect on actin depolymerization in rat REF52 cells at 27.5 uM after 30 mins by fluorescence assay. The class given is cell-based. In a few lines:
as §2

Experiment [9] deals with Arabidopsis thaliana. Briefly: Effect on GFP-talin-tagged actin organization in Arabidopsis thaliana (L.) Heynh at 25 uM after 10 mins by confocal microscopic analysis. In a few lines: (§3)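 GFP-talin (actin marker) Arabidopsis Columbia seedlings were raised on MS medium with 4 days of dark stratification at 4 °C, then grown at 24 °C under a 16/8 h photoperiod. Cotyledons of 7-day-old seedlings were treated with 25 μM for 10 min. Actin fiber organization and dynamics were followed by confocal time-lapse imaging.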

Experiment [10] has as its system REF52. Briefly: Induction of microtubule depolymerization in rat REF52 cells at 27.5 uM by fluorescence assay. The class given is cell-based. The conditions noted are these: TDE = time-dependent effect.
Experiment [11] relates to REF52. Briefly: Induction of microtubule depolymerization in rat REF52 cells at 27.5 to 55 uM after 30 mins by fluorescence assay relative to control. The class given is cell-based.
Experiment [12] addresses Tubulin beta-6 chain (Arabidopsis thaliana) (UniProt P29514). Briefly: Effect on GFP-tagged tubulin beta6 polymerization in Arabidopsis thaliana (L.) Heynh assessed as growth of lagging end at 25 uM after 10 mins by confocal microscopic analysis (reference value: 3.54 +/- 2.48 um/min).
For experiment [13], the system named is Arabidopsis thaliana. Briefly: Effect on GFP-talin-tagged actin dynamics in Arabidopsis thaliana (L.) Heynh at 25 uM after 10 mins by confocal microscopic analysis. In a few lines:
as §3

The test system of experiment [14] is REF52. Briefly: Induction of microtubule depolymerization in rat REF52 cells at 27.5 uM after 30 mins by fluorescence assay. The class given is cell-based.
The target of experiment [15] is Tubulin beta-6 chain (Arabidopsis thaliana) (UniProt P29514). Briefly: Effect on GFP-tagged tubulin beta6 polymerization in Arabidopsis thaliana (L.) Heynh assessed as growth of leading end at 25 uM after 10 mins by confocal microscopic analysis (reference value: 5.79 +/- 1.15 um/min).
In experiment [16] the test system is HeLa. Briefly: Effect on actin depolymerization in human HeLa cells at 27.5 uM after 30 mins by fluorescence assay. The class given is cell-based. In a few lines:
as §2

The test system of experiment [17] is REF52. Briefly: Induction of microtubule depolymerization in rat REF52 cells at 6.9 to 13.8 uM after 30 mins by fluorescence assay relative to control. The class given is cell-based.
Experiment [18] is filed under the species Bos taurus. Briefly: Inhibition of rhodamine-labeled bovine brain tubulin polymerization assessed as number of microtubules at 20 uM after 20 mins by fluorescence microscopic analysis relative to control. In a few lines:
as §1

Experiment [19] has as its system REF52. Briefly: Induction of microtubule depolymerization in rat REF52 cells assessed as decrease in fluorescence associated with fibers at 27.5 uM incubated for 5 to 30 mins measured after 30 mins relative to control. The class given is cell-based. The arrangement: scale not given: the % may be the effect or the level left.
For experiment [20], the species on record is Bos taurus. Briefly: Inhibition of rhodamine-labeled bovine brain tubulin polymerization assessed as shorter microtubules at 20 uM after 20 mins by fluorescence microscopic analysis relative to control; values are per cent of control.
The species entered for experiment [21] is Bos taurus. Briefly: Inhibition of rhodamine-labeled bovine brain tubulin polymerization assessed as number of microtubules at 20 uM after 20 mins by fluorescence microscopic analysis relative to control; values are per cent of control.
Experiment [22] concerns REF52. Briefly: Induction of microtubule depolymerization in rat REF52 cells assessed as […] in ratio of soluble to insoluble tubulin fraction at 0.1 uM after 30 mins by Western blot analysis. The class given is cell-based. In a few lines:
(§4)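 Ref52 rat embryonic fibroblasts grown in DMEM with 10% FCS at 37 °C/5% CO2 and dosed for 30 min in serum-free DMEM. Triton X-100 fractionation: 3 min extraction at room temperature in 50 mM MES pH 6.8 with 2.5 mM EGTA, 5 mM MgCl2 and 0.5% Triton. Equal volumes of soluble and insoluble fractions run on SDS-PAGE. Western blot with anti-tubulin DM1A and anti-actin C4, HRP chemiluminescence, band densitometry. Four independent experiments.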

Experiment [23] has as its system REF52. Briefly: Effect on actin depolymerization in rat REF52 cells assessed as effect on ratio of soluble to insoluble protein fraction at 0.1 uM after 30 mins by Western blot analysis. The class given is cell-based. In a few lines: as §4
Experiment [24] deals with REF52. Briefly: Induction of microtubule depolymerization in rat REF52 cells at 0.1 uM after 30 mins by fluorescence assay. The class given is cell-based. In a few lines: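 Ref52 cells in serum-free DMEM, treated 30 min. Permeabilized with 3% paraformaldehyde and 0.5% Triton X-100, then fixed in 3% paraformaldehyde plus 1% glutaraldehyde, quenched with borohydride. Stained with anti-tubulin DM1A and Alexa 488 secondary, imaged by confocal microscopy. FiberScore gives total fluorescence associated with fibers. Mean ± standard error, Scheffe's test at p < 0.05.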

The test system of experiment [25] is REF52. Briefly: Induction of microtubule depolymerization in rat REF52 cells at 2 uM after 30 mins by fluorescence assay. The class given is cell-based.

Results on 5 molecules are retold here after ChEMBL document CHEMBL2424543, “Enantioselective effects of (+)- and (-)-citronellal on animal and plant microtubules” (J Nat Prod, 2013).

The source made the active and inactive calls. The rule behind the calls is not given here.

On to `CC(C)=CCC[C@H](C)CC=O`, for which the Activity in experiment [1] was 14.6 um/min; in experiment [3] it was 60%; in [6], 7.48 um/min; in experiment [7], “Dose-dependent effect”; in experiment [10], “tde”; in [11] it was 50%. The Activity in experiment [12] was 1.66 um/min; in [15], 5.94 um/min. The inhibition entry in [2] and in experiment [18] was “inactive” each time. Besides, the result in [4], in experiment [5], in experiment [8], in experiment [9], in experiment [13] and in [14] was inactive. Also, the result in experiment [16] and in experiment [17] was inactive.
The term residual activity denotes the signal under treatment as a percentage of the control signal. `CC(C)=CCC[C@@H](C)CC=O`: the Activity is 0 um/min in experiment [1]; 0 um/min in experiment [6]; “Dose-dependent effect” in [7]; “tde” in experiment [10]; 20% in experiment [11]; 0 um/min in experiment [12]. Also, the Activity in experiment [19] came to 20%; in [15], 0 um/min. The outcome in experiment [4], in experiment [5] and in [14] was Active. The outcome in experiment [8], in experiment [9], in experiment [13] and in [16] was inactive. The residual activity is 30% in [20] and 40% in experiment [21].
In the case of `COc1cc2c(c(OC)c1OC)-c1ccc(OC)c(=O)cc1[C@@H](NC(C)=O)CC2`, the result in experiment [22] and in experiment [24] was Active. Besides, in experiment [23], the result was inactive.
In the case of `CC(=O)O[C@H]1C(=O)[C@@]2(C)[C@H]([C@H](OC(=O)c3ccccc3)[C@]3(O)C[C@H](OC(=O)[C@H](O)[C@@H](NC(=O)c4ccccc4)c4ccccc4)C(C)=C1C3(C)C)[C@]1(OC(C)=O)CO[C@@H]1C[C@@H]2O`, the outcome in experiment [25] was Active.
Consider `CC[C@]1(O)C[C@@H]2CN(CCc3c([nH]c4ccccc34)[C@@](C(=O)OC)(c3cc4c(cc3OC)N(C)[C@H]3[C@@](O)(C(=O)OC)[C@H](OC(C)=O)[C@]5(CC)C=CCN6CC[C@]43[C@@H]65)C2)C1`, for which the outcome in experiment [24] was Active.
